According to ChEMBL document CHEMBL1255388, “Antimalarial asexual stage-specific and gametocytocidal activities of HIV protease inhibitors” (Antimicrob Agents Chemother, 2010):
The source made the active and inactive calls. No cut-off for these calls is given here.

How the values were obtained:
Type in all cases: functional, organism-based
Plasmodium falciparum [1] = assay: Antimicrobial activity against chloroquine-sensitive Plasmodium falciparum 3D7 after 48 hrs; conditions: 3D7, 48 h
Procedure, shortened: (§1)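 In vitro growth inhibition of P. falciparum asexual cultures. Concentrations giving 10, 50 and 90% inhibition (± SE) were obtained by nonlinear regression curve fitting. Each assay was run in triplicate on at least two separate occasions.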

Plasmodium falciparum [2] = assay: Antimicrobial activity against chloroquine-sensitive Plasmodium falciparum D10 after 48 hrs; conditions: D10, 48 h; procedure, shortened: as §1
Plasmodium falciparum [3] = assay: Antimicrobial activity against Plasmodium falciparum harboring […]-tagged Pfs16 protein after 48 hrs; procedure, shortened: as §1
Plasmodium falciparum [4] = assay: Antigametocyte activity against Plasmodium falciparum harboring GFP-tagged Pfs16 protein assessed as reduction in number of gametocytes after 40 hrs by [3H]hypoxanthine incorporation assay
Plasmodium falciparum [5] = assay: Antigametocyte activity against ring stage Plasmodium falciparum D10 assessed as inhibition of parasite growth at 40 uM after 1 to 8 hrs
Procedure, shortened: (§2)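 Synchronized D10 cultures exposed to drug at 0 h (ring), 24 h (trophozoite) or 36 h (schizont) postsynchronization. After exposure, parasites washed, resuspended in drug-free medium and labelled with 0.5 μCi/well [3H]hypoxanthine for 40 h. Uptake compared with vehicle controls. Triplicate wells, repeated on at least two separate occasions.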

Plasmodium falciparum [6] = assay: Antigametocyte activity against drug-resistant Plasmodium falciparum Dd2 trophozoites assessed as inhibition of parasite growth at 40 uM after 1 to 8 hrs
Procedure, shortened: (§3)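 Synchronized P. falciparum cultures were drug-exposed at 0 (ring), 24 (trophozoite) or 36 h (schizont) post-synchronization. They were then washed, resuspended in drug-free medium and seeded with 0.5 μCi/well [3H]hypoxanthine for 40 h. Incorporation was compared with vehicle controls. Triplicate, on at least two separate occasions.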

Plasmodium falciparum [7] = assay: Antigametocyte activity against drug-resistant ring stage Plasmodium falciparum Dd2 assessed as inhibition of parasite growth at 40 uM after 1 to 8 hrs; procedure, shortened: as §3
Plasmodium falciparum [8] = assay: Antigametocyte activity against drug-resistant Plasmodium falciparum Dd2 schizonts assessed as inhibition of parasite growth at 40 uM after 1 to 8 hrs; procedure, shortened: as §3
Plasmodium falciparum [9] = assay: Antigametocyte activity against Plasmodium falciparum D10 schizonts assessed as inhibition of parasite growth at 40 uM after 1 to 8 hrs; procedure, shortened: as §2
Plasmodium falciparum [10] = assay: Antigametocyte activity against ring stage Plasmodium falciparum D10 assessed as inhibition of parasite growth at 150 uM after 1 to 8 hrs; procedure, shortened: as §2
Plasmodium falciparum [11] = assay: Antigametocyte activity against Plasmodium falciparum D10 trophozoites assessed as inhibition of parasite growth at 40 uM after 1 to 8 hrs; procedure, shortened: as §2
Plasmodium falciparum [12] = assay: Antigametocyte activity against drug-resistant Plasmodium falciparum Dd2 schizonts assessed as inhibition of parasite growth at 150 uM after 1 to 8 hrs; procedure, shortened: as §3
Plasmodium falciparum [13] = assay: Antigametocyte activity against drug-resistant Plasmodium falciparum Dd2 trophozoites assessed as inhibition of parasite growth at 150 uM after 1 to 8 hrs; procedure, shortened: as §3
Plasmodium falciparum [14] = assay: Antigametocyte activity against Plasmodium falciparum D10 schizonts assessed as inhibition of parasite growth at 150 uM after 1 to 8 hrs; procedure, shortened: as §2
Plasmodium falciparum [15] = assay: Antigametocyte activity against Plasmodium falciparum D10 trophozoites assessed as inhibition of parasite growth at 150 uM after 1 to 8 hrs; procedure, shortened: as §2
Plasmodium falciparum [16] = assay: Antigametocyte activity against Plasmodium falciparum harboring GFP-tagged Pfs16 protein assessed as inhibition of [3H]hypoxanthine incorporation after 40 hrs
Plasmodium falciparum [17] = assay: Antigametocyte activity against drug-resistant ring stage Plasmodium falciparum Dd2 assessed as inhibition of parasite growth at 150 uM after 1 to 8 hrs; procedure, shortened: as §3
Plasmodium falciparum [18] = assay: Antimicrobial activity against chloroquine-resistant Plasmodium falciparum Dd2 after 48 hrs; conditions: Dd2, 48 h; procedure, shortened: as §1
Plasmodium falciparum [19] = assay: Antigametocyte activity against Plasmodium falciparum D10 schizonts assessed as inhibition of parasite growth at 50 nM after 1 to 8 hrs; procedure, shortened: as §2
Plasmodium falciparum [20] = assay: Antigametocyte activity against drug-resistant Plasmodium falciparum Dd2 trophozoites assessed as inhibition of parasite growth at 50 nM after 1 to 8 hrs; procedure, shortened: as §3
Plasmodium falciparum [21] = assay: Antigametocyte activity against Plasmodium falciparum D10 trophozoites assessed as inhibition of parasite growth at 50 nM after 1 to 8 hrs; procedure, shortened: as §2
Plasmodium falciparum [22] = assay: Antigametocyte activity against ring stage Plasmodium falciparum D10 assessed as inhibition of parasite growth at 50 nM after 1 to 8 hrs; procedure, shortened: as §2
Plasmodium falciparum [23] = assay: Antigametocyte activity against drug-resistant ring stage Plasmodium falciparum Dd2 […] assessed as inhibition of parasite growth at 50 nM after 1 to 8 hrs; procedure, shortened: as §3
Plasmodium falciparum [24] = assay: Antigametocyte activity against drug-resistant Plasmodium falciparum Dd2 schizonts assessed as inhibition of parasite growth at 50 nM after 1 to 8 hrs; procedure, shortened: as §3
Plasmodium falciparum [25] = assay: Antigametocyte activity against drug-resistant Plasmodium falciparum Dd2 trophozoites assessed as inhibition of parasite growth at 20 uM after 1 to 8 hrs; procedure, shortened: as §3
Plasmodium falciparum [26] = assay: Antigametocyte activity against Plasmodium falciparum D10 schizonts assessed as inhibition of parasite growth at 20 uM after 1 to 8 hrs; procedure, shortened: as §2
Plasmodium falciparum [27] = assay: Antigametocyte activity against ring stage Plasmodium falciparum D10 assessed as inhibition of parasite growth at 20 uM after 1 to 8 hrs; procedure, shortened: as §2
Plasmodium falciparum [28] = assay: Antigametocyte activity against Plasmodium falciparum D10 trophozoites assessed as inhibition of parasite growth at 20 uM after 1 to 8 hrs; procedure, shortened: as §2
Plasmodium falciparum [29] = assay: Antigametocyte activity against drug-resistant ring stage Plasmodium falciparum Dd2 assessed as inhibition of parasite growth at 20 uM after 1 to 8 hrs; procedure, shortened: as §3
Plasmodium falciparum [30] = assay: Antigametocyte activity against drug-resistant Plasmodium falciparum Dd2 schizonts assessed as inhibition of parasite growth at 20 uM after 1 to 8 hrs; procedure, shortened: as §3

Molecule CC(C)c1nc(CN(C)C(=O)N[C@H](C(=O)N[C@@H](Cc2ccccc2)C[C@H](O)[C@H](Cc2ccccc2)NC(=O)OCc2cncs2)C(C)C)cs1 [RITONAVIR] has an EC50 (Plasmodium falciparum [1]) of 3000 nM, an EC50 (Plasmodium falciparum [2]) of 3000 nM and an EC50 (Plasmodium falciparum [3]) of 5 µM. The inhibition (Plasmodium falciparum [4]) was “Dose-dependent effect”.

For CC(C)(C)NC(=O)[C@@H]1C[C@@H]2CCCC[C@@H]2CN1C[C@@H](O)[C@H](Cc1ccccc1)NC(=O)[C@H](CC(N)=O)NC(=O)c1ccc2ccccc2n1, the EC50 (Plasmodium falciparum [1]) was 3000 nM, the inhibition (Plasmodium falciparum [5]) was “inactive” and the inhibition (Plasmodium falciparum [6]) was “Active”. The inhibition (Plasmodium falciparum [7]) was “inactive”, the EC50 (Plasmodium falciparum [2]) was 3000 nM and the inhibition (Plasmodium falciparum [8]) was “Active”. For the same molecule, the EC50 (Plasmodium falciparum [3]) was 5 µM, the inhibition (Plasmodium falciparum [9]) was “inactive” and the inhibition (Plasmodium falciparum [10]) was “Active”. The inhibition (Plasmodium falciparum [4]) was “Dose-dependent effect” and the inhibition (Plasmodium falciparum [11]) was “Active”.

For CCC[C@@]1(CCc2ccccc2)CC(O)=C([C@H](CC)c2cccc(NS(=O)(=O)c3ccc(C(F)(F)F)cn3)c2)C(=O)O1, the EC50 (Plasmodium falciparum [1]) was 20000 nM, the inhibition (Plasmodium falciparum [12]) was “Active” and the inhibition (Plasmodium falciparum [13]) was “Active”. The EC50 (Plasmodium falciparum [2]) was 12000 nM, the inhibition (Plasmodium falciparum [14]) was “Active” and the inhibition (Plasmodium falciparum [15]) was “Active”. The EC50 (Plasmodium falciparum [3]) was 18 µM, the inhibition (Plasmodium falciparum [16]) was “Active” and the inhibition (Plasmodium falciparum [17]) was “inactive”. For the same molecule, the inhibition (Plasmodium falciparum [10]) was “inactive”, the EC50 (Plasmodium falciparum [18]) was 21 µM and the inhibition (Plasmodium falciparum [4]) was “Dose-dependent effect”.

In the case of CC(C)CN(C[C@@H](O)[C@H](Cc1ccccc1)NC(=O)O[C@H]1CO[C@H]2OCC[C@H]21)S(=O)(=O)c1ccc(N)cc1, the EC50 (Plasmodium falciparum [18]) is reported as 70 µM.

In the case of CCN(CC)CCCC(C)Nc1ccnc2cc(Cl)ccc12 (configuration not stated) [CHLOROQUINE], the EC50 (Plasmodium falciparum [1]) is reported as 25 nM, the inhibition (Plasmodium falciparum [19]) is reported as “Active” and the inhibition (Plasmodium falciparum [20]) is reported as “Active”. For the same molecule, the inhibition (Plasmodium falciparum [21]) was “Active”, the EC50 (Plasmodium falciparum [2]) was 23 nM and the inhibition (Plasmodium falciparum [22]) was “inactive”. For the same molecule, the EC50 (Plasmodium falciparum [3]) was 0.023 µM, the inhibition (Plasmodium falciparum [23]) was “inactive” and the inhibition (Plasmodium falciparum [24]) was “Active”.

For Cc1cccc(C)c1OCC(=O)N[C@@H](Cc1ccccc1)[C@@H](O)C[C@H](Cc1ccccc1)NC(=O)[C@H](C(C)C)N1CCCNC1=O [LOPINAVIR], the EC50 (Plasmodium falciparum [1]) was 2000 nM, the inhibition (Plasmodium falciparum [25]) was “Active” and the inhibition (Plasmodium falciparum [26]) was “Active”. The EC50 (Plasmodium falciparum [2]) was 2000 nM, the inhibition (Plasmodium falciparum [27]) was “inactive” and the inhibition (Plasmodium falciparum [28]) was “Active”. For the same molecule, the EC50 (Plasmodium falciparum [3]) was 3 µM, the inhibition (Plasmodium falciparum [29]) was “inactive” and the inhibition (Plasmodium falciparum [4]) was “Dose-dependent effect”. For the same molecule, the inhibition (Plasmodium falciparum [30]) was “Active”.
